Measurements of several laboratories.
Compare with care: the assays were run in different laboratories.
Target: Dual specificity tyrosine-phosphorylation-regulated kinase 1A (DYRK1A, Homo sapiens, UniProt Q13627)

Structure (SMILES)	assay	conditions	quantity	value
COc1cc(Nc2ncc(F)c(Nc3ccc4c(n3)NC(=O)C(C)(C)O4)n2)cc(OC)c1OC	binding, competition with immobilised ligand	10 µM	inhibition	91%
Cn1cc(-c2cccc(N3CCc4c(sc5c4CC(C)(C)C5)C3=O)c2CO)cc(Nc2ccncn2)c1=O	enzyme activity, inhibitor	1 µM	inhibition	5%
O=c1[nH]c2ccccc2n1C1CCN(Cc2ccc(-c3[nH]c4cc5ncnc5cc4nc3-c3ccccc3)cc2)CC1	cell-free assay	0.5 µM	remaining signal	101%
N#CC1(c2ccccn2)CCN(Cc2cc(C(=O)O)c(=O)n3ccccc23)CC1	cell-free assay, competition with immobilised ligand	1 µM	remaining binding	97%
Cn1cc(-c2cc(F)cc(N3CCn4c(cc5c4CCCC5)C3=O)c2CO)cc(Nc2ccc(N3CCN(C4COC4)CC3)cn2)c1=O	enzyme activity, inhibitor	0.1 µM	inhibition	4%
Cn1cncc1[C@](O)(COc1ccc(C#N)cc1-c1ccc(OC(F)(F)F)cc1)c1ccc(C#N)cc1	cell-free assay, competition with immobilised ligand	1 µM	remaining binding	81%
COc1ncccc1-c1cnn2ccc(N3CCN(C(=O)OC(C)C)CC3)nc12	binding, competition with immobilised ligand	1 µM	remaining binding	95%
Nc1ncc(-c2nc(N3CCOCC3)nc(N3CCOCC3)n2)c(C(F)F)n1	cell-free assay, competition with immobilised ligand	10 µM	remaining binding	48%
Cc1nn(C)cc1-c1nc2c(N3CCN(Cc4ccc(Cl)cc4)CC3)c(Cl)cnc2[nH]1	binding, competition with immobilised ligand	1 µM	remaining binding	82%
CC(C)(C)c1cc(C=C(C#N)C#N)cc(Br)c1O	enzyme activity, inhibitor	0.5 µM	remaining activity	95.4%
